Compound activity: PubChem, several laboratories
NLRP3 yeast inh: NALP3 inflammasome inhibitors in reconstituted yeast, primary screen, luminescence, uHTS; Yeast reconstituted NLRP3/ASC/caspase-1, beta-gal luminescence, 24 h; AID 2825, 2010; 0.39% of 330,000 active; inhibition, % at 10 µM;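 active = inhibition of 50% or more; inactive = inhibition below 50%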;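 also: plate controls were induced DMSO wells for no effect and uninduced yeast grown without galactose for full effect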
Arrestin-AP2 inh: inhibitors of beta-arrestin/AP2 binding, primary screen, biochemical, GPCR trafficking, flow cytometry; FITC-arrestin peptide / GST-AP2 beads; AP2 beta2 appendage carries R879A mutation; inhibition, % at 10 µM; 0.31% of 340,000 active;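 active = inhibition above a set limit, near 3 SD of compounds lacking own fluorescence, cut at about 54% in these data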;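 also: plate controls were DMSO wells for no effect and 5 µM unlabelled arrestin peptide for full effect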
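System: GST-AP2 R879A glutathione beads; medium: PBS, Tween 20 0.05%, BSA 0.1%; reagent: fluorescein-tagged arrestin peptide at 50 nM final; schedule: pre-incubation 12 min, peptide binding 1 h, room temperature; detection: flow cytometry, FL1 (488/535 nm); read-out: inhibition as reduced fluorescein signal on beads, percent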
NALP1 yeast inh: NALP1 inflammasome inhibitors in reconstituted yeast, colorimetric, S. cerevisiae, triplicate retest; inhibition, % at 10 µM; 0.61% of 280,000 active; S. cerevisiae NALP1/ASC/caspase-1 growth, X-gal OD620, 72 h; AID 2071, 2009; in the data active = inhibition mostly above about 24%, no sharp cut-off; inactive = mostly below about 32%
Pemphigus Ab inh: inhibitors of pemphigus antibody binding to DSG3, primary screen, biochemical, bead-based, flow cytometry, scFv-GFP | DSG3-coupled beads, scFv-anti-DSG3-GFP binding; stronger effect = lower value | binding (percent of control), % at 10 µM | 0.48% of 310,000 active | AID 588358, 2011;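 active = binding more than 3 SD below its plate's average and above zero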;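 also: hits lower antibody fragment binding to DSG3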
ALR inh: inhibitors of human ALR sulfhydryl oxidase, primary screen, biochemical, H2O2 detection, HRP-luminol luminescence, single point; 3.8% of 290,000 active; purified ALR, DTT oxidation; AID 485317, 2010; inhibition, % (test concentration not listed); FAD-linked sulfhydryl oxidase ALR (Homo sapiens), P55789;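 active = mean replicate inhibition above about 79%, with every replicate also reaching it, limit read from the data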
Target sequence (P55789 whole entry, looked up): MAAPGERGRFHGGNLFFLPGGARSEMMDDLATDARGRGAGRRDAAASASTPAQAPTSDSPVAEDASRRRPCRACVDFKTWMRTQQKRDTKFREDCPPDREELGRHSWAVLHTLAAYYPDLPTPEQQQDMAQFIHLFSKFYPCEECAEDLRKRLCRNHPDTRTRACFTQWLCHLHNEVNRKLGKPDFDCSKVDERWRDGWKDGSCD
PolyA inhibitor: polyadenylation inhibitors in yeast reporter cells, primary screen, luminescence, S. cerevisiae. S. cerevisiae SKY197-pL101 polyadenylation reporter, beta-gal luminescence; efflux-impaired pdr1/pdr3 knockout yeast; score 100 = 6 SD above DMSO. activity score, % at 12 µM. 0.02% of 300,000 active. AID 1875, 2009;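 active = lowest replicate activity score at least 50, where 100 means six control SD above control mean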;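 also: yeast exposed to compound for 9 h at 30 °C; higher score means more reporter readthrough which indicates perturbed polyadenylation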
Active calls of the source: *. Rows were chosen to be rich in hits. Some 4.6% of all compounds tested hit in one or more screens of this group.

For OC(COCc1ccccc1)Cn1cnc2ccccc21 (configuration not stated) the results were NLRP3 yeast inh 12, Arrestin-AP2 inh 5, NALP1 yeast inh 21, Pemphigus Ab inh 119, ALR inh -5 and PolyA inhibitor 13.
`CC(C)(C)NC(=O)NC(=O)CN1CCCCC1` gave NLRP3 yeast inh 18, Arrestin-AP2 inh 15, NALP1 yeast inh -17, Pemphigus Ab inh 101, ALR inh -2 and PolyA inhibitor 13.
Screening FC(F)(F)c1cnc(-c2cnc3c(-c4ccc(Cl)cc4)cnn3c2)c(Cl)c1 returned NLRP3 yeast inh 7, Arrestin-AP2 inh 20, NALP1 yeast inh 24, Pemphigus Ab inh 99, ALR inh -1 and PolyA inhibitor -14.
`O=C(/C=C/c1cccc(F)c1)N1CCc2ccccc21` gave NLRP3 yeast inh 33, Arrestin-AP2 inh 21, NALP1 yeast inh 12, Pemphigus Ab inh 18*, ALR inh -13 and PolyA inhibitor -3.
For CCC1C(=O)N=C(SCC(=O)Nc2ccccc2)NC1=O (configuration not stated) the results were NLRP3 yeast inh -6, Arrestin-AP2 inh 4, NALP1 yeast inh -4, Pemphigus Ab inh 100, ALR inh 99* and PolyA inhibitor 12.
CN(C(=O)COC(=O)c1cc(-c2ccccc2Cl)nc2ccccc12)C1CCS(=O)(=O)C1 (configuration not stated) was read as NLRP3 yeast inh 14, Arrestin-AP2 inh 5, NALP1 yeast inh 14, Pemphigus Ab inh 105 and PolyA inhibitor 0.
Screening O=[N+]([O-])c1ccc(-c2c[nH]c(=S)[nH]2)cc1 returned NLRP3 yeast inh 11, Arrestin-AP2 inh -8, NALP1 yeast inh -6, Pemphigus Ab inh 79, ALR inh 98* and PolyA inhibitor -5.
Screening O=C(Nc1ccccc1C(=O)NCC1CCCO1)c1ccc(Cl)cc1 (configuration not stated) returned NLRP3 yeast inh 16, Arrestin-AP2 inh -16, NALP1 yeast inh 1, Pemphigus Ab inh 102, ALR inh -3 and PolyA inhibitor 4.
For O=C1CC[C@@H]2C[C@@]3(C[C@@H]4CCN1[C@H]24)Nc1cc([N+](=O)[O-])ccc1NC3=NCc1ccccc1 the results were Arrestin-AP2 inh -8 and Pemphigus Ab inh 100.
O=C(Oc1ccc[nH]c1=O)C1CC1 was read as Pemphigus Ab inh 99.
Screening COc1ccc(NC(=O)CSc2nnc(Cc3ccccc3)c(=O)n2N)c(OC)c1 returned NLRP3 yeast inh 9, Arrestin-AP2 inh -6, Pemphigus Ab inh 101, ALR inh 0 and PolyA inhibitor -1.
Screening COc1cc(/C=C2/C(=O)NN(c3cccc(C)c3)C2=O)cc([N+](=O)[O-])c1O returned NLRP3 yeast inh -33, Arrestin-AP2 inh 6, NALP1 yeast inh -2, Pemphigus Ab inh 89 and PolyA inhibitor -7.
`Cc1ccsc1/C=C1/SC(N2CC(C)OC(C)C2)=NC1=O` (configuration not stated) gave NLRP3 yeast inh 10, Arrestin-AP2 inh -7, NALP1 yeast inh 10, Pemphigus Ab inh 82, ALR inh 99* and PolyA inhibitor -13.
`CCc1c(-c2ccccc2)nc2nc(C)c(C)nn12` gave NLRP3 yeast inh 18, Arrestin-AP2 inh 3, NALP1 yeast inh -8, Pemphigus Ab inh 33*, ALR inh -2 and PolyA inhibitor 0.
Screening O=[N+]([O-])c1ccc(CN2CC(N3CCC(Cc4ccccc4)CC3)CS2(=O)=O)cc1 (configuration not stated) returned Pemphigus Ab inh 110.
`O=C(Oc1cccc(C(=S)N2CCOCC2)c1)c1ccccc1` gave NLRP3 yeast inh 14, Arrestin-AP2 inh -7, NALP1 yeast inh 0, Pemphigus Ab inh -24* and PolyA inhibitor -12.
For COCCN(C(=O)COC(=O)C1CCCCC1)c1c(N)n(Cc2ccccc2)c(=O)[nH]c1=O the results were Pemphigus Ab inh 98.
Screening Cc1cccc(N2CCN(CC(=O)N(C)Cc3ccccc3)CC2C)c1 (configuration not stated) returned NLRP3 yeast inh 12, Arrestin-AP2 inh -2, NALP1 yeast inh 29, Pemphigus Ab inh 103, ALR inh 98* and PolyA inhibitor -4.
For N#Cc1c(-c2ccccc2)nc(SCC(=O)N(c2ccccc2)c2ccccc2)[nH]c1=O the results were Arrestin-AP2 inh 11, NALP1 yeast inh 24, Pemphigus Ab inh 98, ALR inh 98* and PolyA inhibitor -12.
`COc1ccc2nc(N/C(N)=N/S(C)(=O)=O)nc(C)c2c1` gave NLRP3 yeast inh -2, Arrestin-AP2 inh 2, NALP1 yeast inh -5, Pemphigus Ab inh 102 and PolyA inhibitor 21.
For CC1CCCC(C)N1C(=O)COC(=O)c1cncc(Br)c1 (configuration not stated) the results were NLRP3 yeast inh 10, Arrestin-AP2 inh 23, Pemphigus Ab inh 96 and ALR inh -1.
O=C(c1cccc2ccccc12)N1CCN=C1SCc1ccc([N+](=O)[O-])cc1 was read as NLRP3 yeast inh 7, Arrestin-AP2 inh 14, NALP1 yeast inh 20, Pemphigus Ab inh 100, ALR inh 98* and PolyA inhibitor -20.
c1csc(CNc2nc3ccccc3n2CCN2CCOCC2)c1 was read as NLRP3 yeast inh 11, Arrestin-AP2 inh -3, NALP1 yeast inh 45, Pemphigus Ab inh inconclusive, ALR inh 16 and PolyA inhibitor 0.
`Cc1cccc(OCC(=O)Nc2nccs2)c1C` gave NLRP3 yeast inh -4, Arrestin-AP2 inh -8, NALP1 yeast inh 38*, Pemphigus Ab inh 107, ALR inh 21 and PolyA inhibitor -1.
`COc1ccc(N2CCN(C(c3cccs3)C(C)NC(=O)C(=O)N3CCCC3)CC2)cc1` (configuration not stated) gave NLRP3 yeast inh 2, Arrestin-AP2 inh -10, NALP1 yeast inh 26, Pemphigus Ab inh 105, ALR inh 98* and PolyA inhibitor -17.
`O=C1CC(C(=O)N2CCN(c3ccccn3)CC2)CN1Cc1ccccc1Cl` (configuration not stated) gave NLRP3 yeast inh 2, Arrestin-AP2 inh -18, Pemphigus Ab inh 105 and PolyA inhibitor 8.
For N#C/C(=C\c1ccc(O)c(O)c1)C(=O)Nc1ccccc1 the results were NLRP3 yeast inh 35, Arrestin-AP2 inh 4, Pemphigus Ab inh 107 and ALR inh 99*.
For Cc1onc(-c2c(Cl)cccc2Cl)c1C(=O)Nc1nc(C(C)(C)C)cs1 the results were NLRP3 yeast inh 9, Arrestin-AP2 inh 25, NALP1 yeast inh 36*, Pemphigus Ab inh 97, ALR inh 0 and PolyA inhibitor -23.
